Test results taken from ChEMBL document CHEMBL4680118, “Cerpegin-derived furo[3,4-c]pyridine-3,4(1H,5H)-diones enhance cellular response to interferons by de novo pyrimidine biosynthesis inhibition” (Eur J Med Chem, 2020).
Activity calls are given as the source filed them. No cut-off for these calls is given here.

Columns and labels:
[1] = molecular target: T1, Dihydroorotate dehydrogenase (quinone), mitochondrial (Homo sapiens, UniProt Q02127); experiment: Inhibition of DHODH in human HEK293 cells transfected with ISRE-luciferase reporter gene assessed as increase in 60 IU/ml IFN-alpha stimulated MX2 mRNA expression at 80 uM measured after 16 hrs by RT-qPCR analysis relative to control; format: cell-based
T1 sequence (Q02127 whole entry): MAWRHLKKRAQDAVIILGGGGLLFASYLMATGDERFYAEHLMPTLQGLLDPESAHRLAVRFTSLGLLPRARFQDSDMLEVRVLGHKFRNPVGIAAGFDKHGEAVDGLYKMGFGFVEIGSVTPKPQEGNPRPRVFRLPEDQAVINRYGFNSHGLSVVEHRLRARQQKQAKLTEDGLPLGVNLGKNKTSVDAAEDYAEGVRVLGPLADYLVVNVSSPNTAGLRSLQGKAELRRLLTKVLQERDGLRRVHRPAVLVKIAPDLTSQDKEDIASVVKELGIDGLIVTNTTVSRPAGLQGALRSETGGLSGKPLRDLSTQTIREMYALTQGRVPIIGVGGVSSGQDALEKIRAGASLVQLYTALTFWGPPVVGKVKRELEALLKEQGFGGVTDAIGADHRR
Procedure, shortened: (§1)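 HEK-293 ISRE-Luc cells (DMEM, 10% FCS, 37°C, 5% CO2) were given increasing IFN-α doses together with DMSO or compound at 80 μM, then harvested at 16 h. RNA was extracted from 2×10^5 cells with DNase treatment. Transcripts were run by qPCR for 35 cycles and normalized to RPL13A and to unstimulated controls by 2^-ΔΔCT. Values are fold change versus DMSO; three independent experiments; two-way ANOVA with Bonferroni.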

[2] = molecular target: T1, Dihydroorotate dehydrogenase (quinone), mitochondrial; experiment: Inhibition of DHODH in human HEK293 cells transfected with ISRE-luciferase reporter gene assessed as increase in INFgamma-stimulated cellular response at 80 uM measured after 24 hrs by luciferase reporter gene assay; format: cell-based
Procedure, shortened: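 ISRE-Luc HEK-293 cells were treated with DMSO or compound at 80 μM, with or without recombinant IFN-γ at 150 IU/ml. Firefly luciferase was read 24 h later with Bright-Glo or Britelite, 0.1 s luminescence. Signal was normalized to DMSO + IFN-γ. Values are means ± SD of three independent experiments; two-tailed t-test.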

[3] = molecular target: T1, Dihydroorotate dehydrogenase (quinone), mitochondrial; experiment: Inhibition of DHODH in human HEK-293 cells transfected with ISRE-luciferase reporter gene assessed as increase in IFN-alpha mediated cellular response after 24 hrs by luciferase reporter gene assay; settings: read-out: EC50
[4] = molecular target: T1, Dihydroorotate dehydrogenase (quinone), mitochondrial; experiment: Inhibition of DHODH in human HEK293 cells transfected with ISRE-luciferase reporter gene assessed as increase in 30 IU/ml IFN-alpha stimulated DDX58 mRNA expression at 80 uM measured after 16 hrs by RT-qPCR analysis relative to control; format: cell-based
Procedure, shortened: (§2)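 ISRE-Luc HEK cells co-treated with increasing IFN-α concentrations and DMSO or compound (80 µM) for 16 h. Total RNA extracted from 2×10^5 cells with DNase step; qPCR 35 cycles. CT values normalized to RPL13A and unstimulated controls (2^-ΔΔCT), expressed as fold change versus DMSO alone. Three independent experiments; two-way ANOVA with Bonferroni.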

[5] = molecular target: T1, Dihydroorotate dehydrogenase (quinone), mitochondrial; experiment: Inhibition of DHODH in human HEK293 cells transfected with ISRE-luciferase reporter gene assessed as increase in 30 IU/ml IFN-alpha stimulated IFIT1 mRNA expression at 80 uM measured after 16 hrs by RT-qPCR analysis relative to control; format: cell-based; procedure, shortened: as §2
[6] = molecular target: T1, Dihydroorotate dehydrogenase (quinone), mitochondrial; experiment: Inhibition of DHODH in human HEK-293 cells transfected with ISRE-luciferase reporter gene assessed as increase in 150 IU/ml IFN-alpha mediated cellular response at 80 uM in presence of P300/CBP measured after 24 hrs by luciferase reporter gene assay; format: cell-based; settings: HEK293
Procedure, shortened: (§3)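 ISRE-Luc HEK-293 cells given IFN-α (150 IU/ml) alone or with test compound (80 µM), with or without the MRE11 inhibitor mirin, ATR inhibitor AZD6738, CHK1 inhibitor PF477736 or P300/CBP inhibitor C636. Firefly luciferase read 24 h later, normalized to IFN-α alone. Means ± SD of at least three independent experiments.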

[7] = molecular target: T1, Dihydroorotate dehydrogenase (quinone), mitochondrial; experiment: Inhibition of DHODH in human HEK293 cells transfected with ISRE-luciferase reporter gene assessed as increase in 125 IU/ml IFN-alpha stimulated DDX58 mRNA expression at 80 uM measured after 16 hrs by RT-qPCR analysis relative to control; format: cell-based; procedure, shortened: as §2
[8] = molecular target: T1, Dihydroorotate dehydrogenase (quinone), mitochondrial; experiment: Inhibition of DHODH in human HEK293 cells transfected with ISRE-luciferase reporter gene assessed as increase in 30 IU/ml IFN-alpha stimulated PML mRNA expression at 80 uM measured after 16 hrs by RT-qPCR analysis relative to control; format: cell-based; procedure, shortened: as §2
[9] = molecular target: T1, Dihydroorotate dehydrogenase (quinone), mitochondrial; experiment: Inhibition of DHODH in human HEK293 cells transfected with ISRE-luciferase reporter gene assessed as increase in 250 IU/ml IFN-alpha stimulated MX2 mRNA expression at 80 uM measured after 16 hrs by RT-qPCR analysis relative to control; format: cell-based; procedure, shortened: as §2
[10] = molecular target: T1, Dihydroorotate dehydrogenase (quinone), mitochondrial; experiment: Inhibition of DHODH in human HEK293 cells transfected with ISRE-luciferase reporter gene assessed as increase in 60 IU/ml IFN-alpha stimulated ISG15 mRNA expression at 80 uM measured after 16 hrs by RT-qPCR analysis relative to control; format: cell-based; procedure, shortened: as §1
[11] = molecular target: T1, Dihydroorotate dehydrogenase (quinone), mitochondrial; experiment: Inhibition of DHODH in human HEK293 cells transfected with ISRE-luciferase reporter gene assessed as increase in 250 IU/ml IFN-alpha stimulated PKR mRNA expression at 80 uM measured after 16 hrs by RT-qPCR analysis relative to control; format: cell-based; procedure, shortened: as §2
[12] = molecular target: T1, Dihydroorotate dehydrogenase (quinone), mitochondrial; experiment: Inhibition of DHODH in human HEK293 cells assessed as increase in 250 IU/ml IFN-alpha stimulated DDX58 mRNA expression at 80 uM measured after 16 hrs by RT-qPCR analysis relative to control; format: cell-based; procedure, shortened: as §2
[13] = molecular target: T1, Dihydroorotate dehydrogenase (quinone), mitochondrial; experiment: Inhibition of DHODH in human HEK-293 cells transfected with ISRE-luciferase reporter gene assessed as increase in 150 IU/ml IFN-alpha mediated cellular response at 80 uM in presence of AZD6738 ATR inhibitor measured after 24 hrs by luciferase reporter gene assay; format: cell-based; settings: HEK293; procedure, shortened: as §3
[14] = molecular target: T1, Dihydroorotate dehydrogenase (quinone), mitochondrial; experiment: Inhibition of DHODH in human HEK293 cells transfected with ISRE-luciferase reporter gene assessed as increase in 60 IU/ml IFN-alpha stimulated IFIT5 mRNA expression at 80 uM measured after 16 hrs by RT-qPCR analysis relative to control; format: cell-based; procedure, shortened: as §1
[15] = molecular target: T1, Dihydroorotate dehydrogenase (quinone), mitochondrial; experiment: Inhibition of DHODH in human HEK-293 cells transfected with ISRE-luciferase reporter gene assessed as increase in 150 IU/ml IFN-alpha mediated cellular response at 80 uM in presence of mirin measured after 24 hrs by luciferase reporter gene assay; format: cell-based; settings: HEK293; procedure, shortened: as §3
[16] = molecular target: T1, Dihydroorotate dehydrogenase (quinone), mitochondrial; experiment: Inhibition of DHODH in human HEK293 cells assessed as increase in 125 IU/ml IFN-alpha stimulated ISG15 mRNA expression at 80 uM measured after 16 hrs by RT-qPCR analysis relative to control; format: cell-based; procedure, shortened: as §2
[17] = molecular target: T1, Dihydroorotate dehydrogenase (quinone), mitochondrial; experiment: Inhibition of DHODH in human HEK293 cells transfected with ISRE-luciferase reporter gene assessed as increase in 125 IU/ml IFN-alpha stimulated IFIT5 mRNA expression at 80 uM measured after 16 hrs by RT-qPCR analysis relative to control; format: cell-based; procedure, shortened: as §2
[18] = molecular target: T1, Dihydroorotate dehydrogenase (quinone), mitochondrial; experiment: Inhibition of DHODH in human HEK293 cells transfected with ISRE-luciferase reporter gene assessed as increase in 125 IU/ml IFN-alpha stimulated IFIT2 mRNA expression at 80 uM measured after 16 hrs by RT-qPCR analysis relative to control; format: cell-based; procedure, shortened: as §2

**Q.** Which fold change (FC) [1] does the source give for O=C1OC2(CCCCC2)c2ccn(C3CC3)c(=O)c21 here?
**A.** Its fold change (FC) is 13.

**Q.** And the Activity [2]?
**A.** Its Activity is “Active”.

**Q.** And the EC50 [3]?
**A.** Its EC50 is 44 µM.

**Q.** What about the fold change (FC) [4] of the same compound?
**A.** Its fold change (FC) is 16.

**Q.** And the fold change (FC) [5]?
**A.** Its fold change (FC) is 51.

**Q.** And the Activity [6]?
**A.** Its Activity is “inactive”.

**Q.** And the fold change (FC) [7]?
**A.** Its fold change (FC) is 31.

**Q.** And the fold change (FC) [8]?
**A.** The fold change (FC) was 3.

**Q.** What about the fold change (FC) [9] of the same compound?
**A.** Its fold change (FC) is 28.

**Q.** What about the fold change (FC) [10] of the same compound?
**A.** Its fold change (FC) is 163.

**Q.** And the fold change (FC) [11]?
**A.** The fold change (FC) was 4.

**Q.** And the fold change (FC) [12]?
**A.** The fold change (FC) was 38.

**Q.** What about the Activity [13] of the same compound?
**A.** Its Activity is “inactive”.

**Q.** What about the fold change (FC) [14] of the same compound?
**A.** The fold change (FC) was 3.

**Q.** And the Activity [15]?
**A.** Its Activity is “inactive”.

**Q.** And the fold change (FC) [16]?
**A.** Its fold change (FC) is 200.

**Q.** And the fold change (FC) [17]?
**A.** Its fold change (FC) is 4.

**Q.** And the fold change (FC) [18]?
**A.** Its fold change (FC) is 112.
